ChEMBL document CHEMBL3875200, “Bivalent SIRT1 inhibitors” (Bioorg Med Chem Lett, 2017)
The source made the active and inactive calls. The rule behind the calls is not given here.

Tests used:
[1] = biological target: T1, NAD-dependent protein deacetylase sirtuin-1 (Homo sapiens, UniProt Q96EB6); assay: Inhibition of recombinant human His6/GST-tagged SIRT1 expressed in Escherichia coli assessed as reduction in H2N-HK-[Nepsilon-acetyl-lysine]-LM-COOH deacetylation measured after 10 mins in presence of beta-NAD+ by RP-HPLC assay
T1 sequence (Q96EB6 whole entry): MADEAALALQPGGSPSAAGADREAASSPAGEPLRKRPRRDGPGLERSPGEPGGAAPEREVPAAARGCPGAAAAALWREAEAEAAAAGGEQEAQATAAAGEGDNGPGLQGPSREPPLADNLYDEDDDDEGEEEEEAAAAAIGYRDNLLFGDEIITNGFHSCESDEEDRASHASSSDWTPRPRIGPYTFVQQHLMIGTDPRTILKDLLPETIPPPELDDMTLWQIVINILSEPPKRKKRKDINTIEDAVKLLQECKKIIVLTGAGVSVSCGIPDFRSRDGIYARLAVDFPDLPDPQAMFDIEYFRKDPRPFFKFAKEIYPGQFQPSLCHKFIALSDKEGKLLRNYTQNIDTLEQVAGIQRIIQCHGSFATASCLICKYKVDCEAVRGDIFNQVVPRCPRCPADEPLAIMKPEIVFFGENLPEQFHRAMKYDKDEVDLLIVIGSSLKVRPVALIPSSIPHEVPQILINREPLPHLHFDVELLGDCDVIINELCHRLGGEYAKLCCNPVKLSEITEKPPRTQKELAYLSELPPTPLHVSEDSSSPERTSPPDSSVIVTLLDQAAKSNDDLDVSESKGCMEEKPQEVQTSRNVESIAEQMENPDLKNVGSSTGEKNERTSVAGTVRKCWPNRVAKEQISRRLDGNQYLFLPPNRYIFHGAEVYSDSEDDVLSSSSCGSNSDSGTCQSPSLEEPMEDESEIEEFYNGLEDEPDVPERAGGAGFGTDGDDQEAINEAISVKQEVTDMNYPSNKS

[2] = Aqueous solubility of the compound; format: physicochemical; details: buffer
[3] = biological target: T2, NAD-dependent protein deacetylase sirtuin-1 (Homo sapiens) (UniProt Q96EB6); assay: (§1) Competitive inhibition of recombinant human His6/GST-tagged SIRT1 expressed in Escherichia coli assessed as deacetylation of H2N-HK-[epsilonN-acetyl-lysine]-LM-COOH at 4 to 8.5 uM measured after 10 mins in presence of constant beta-NAD+ and varying substrate concentration by Lineweaver-Burk plot analysis
T2 sequence (whole entry): T1 sequence (Q96EB6 whole entry)
How it was run: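 Inhibitor tested against varied acetyl-lysine peptide substrate H2N-HK-(Nε-acetyl-lysine)-LM-COOH. A competitive inhibition constant (Kis) and the apparent Km for this peptide were derived from the kinetic data.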

[4] = biological target: T2, NAD-dependent protein deacetylase sirtuin-1 (Homo sapiens); assay: as §1, with “Non-competitive” for “Competitive”, “varying” for “constant”, “constant” for “varying”
How it was run: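 β-NAD⁺ was the varied co-substrate. An uncompetitive-intercept inhibition constant (Kii) and the apparent Km for β-NAD⁺ were derived from the kinetic data.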

[5] = biological target: T3, NAD-dependent protein deacetylase sirtuin-2 (Homo sapiens, UniProt Q8IXJ6); assay: Inhibition of recombinant human His6-tagged SIRT2 (2 to 389 residues) expressed in Escherichia coli assessed as inhibition of H2N-HK-[epsilonN-acetyl-lysine]-LM-COOH deacetylation measured after 12 mins in presence of beta-NAD+ by RP-HPLC analysis
T3 sequence (Q8IXJ6 whole entry): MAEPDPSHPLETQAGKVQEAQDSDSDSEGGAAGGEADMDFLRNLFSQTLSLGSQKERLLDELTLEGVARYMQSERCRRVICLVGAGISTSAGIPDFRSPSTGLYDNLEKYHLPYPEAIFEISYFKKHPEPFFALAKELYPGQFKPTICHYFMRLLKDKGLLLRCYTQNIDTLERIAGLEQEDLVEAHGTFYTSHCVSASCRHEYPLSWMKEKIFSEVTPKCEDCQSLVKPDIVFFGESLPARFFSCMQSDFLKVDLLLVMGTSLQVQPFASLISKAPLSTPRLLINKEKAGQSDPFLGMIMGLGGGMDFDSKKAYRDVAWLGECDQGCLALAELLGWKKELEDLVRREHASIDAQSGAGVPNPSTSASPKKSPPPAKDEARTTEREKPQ

[6] = biological target: T4, NAD-dependent protein deacetylase sirtuin-3, mitochondrial (Homo sapiens, UniProt Q9NTG7); assay: Inhibition of recombinant human His6-tagged SIRT3 (101 to 399 residues) expressed in Escherichia coli assessed as inhibition of H2N-HK-[epsilonN-acetyl-lysine]-LM-COOH deacetylation measured after 10 mins in presence of beta-NAD+ by reversed-phase C18 HPLC analysis
T4 sequence (Q9NTG7 whole entry): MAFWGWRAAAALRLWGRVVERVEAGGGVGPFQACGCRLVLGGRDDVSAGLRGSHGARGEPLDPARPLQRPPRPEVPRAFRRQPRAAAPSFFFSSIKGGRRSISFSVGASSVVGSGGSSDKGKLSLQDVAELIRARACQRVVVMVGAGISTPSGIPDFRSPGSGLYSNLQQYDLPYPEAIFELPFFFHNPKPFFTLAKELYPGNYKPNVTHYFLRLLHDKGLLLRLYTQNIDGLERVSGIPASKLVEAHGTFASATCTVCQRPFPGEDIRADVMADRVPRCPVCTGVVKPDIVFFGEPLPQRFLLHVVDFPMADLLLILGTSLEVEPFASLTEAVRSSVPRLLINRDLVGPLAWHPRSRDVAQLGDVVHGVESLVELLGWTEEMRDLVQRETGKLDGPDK

Homo sapiens [7] = species on record: Homo sapiens; assay: Selectivity ratio of IC50 for recombinant human His6/GST-tagged SIRT1 expressed in Escherichia coli to IC50 for recombinant human His6-tagged SIRT2 (2 to 389 residues) expressed in Escherichia coli
Homo sapiens [8] = species on record: Homo sapiens; assay: Selectivity ratio of IC50 for recombinant human His6/GST-tagged SIRT1 expressed in Escherichia coli to IC50 for recombinant human His6-tagged SIRT3 (101 to 399 residues) expressed in Escherichia coli
[9] = biological target: T2, NAD-dependent protein deacetylase sirtuin-1 (Homo sapiens); assay: Reversible inhibition of recombinant human His6/GST-tagged SIRT1 expressed in Escherichia coli assessed as inhibition of H2N-HK-[epsilonN-acetyl-lysine]-LM-COOH deacetylation measured after 10 mins in presence of beta-NAD+ by Dixon plot analysis

Row | SMILES | IC50 [1] | also measured
1 | CC(=O)NCCCC[C@H](NC(=O)[C@H](CCCCNC(=O)CCCCCCCSc1nc2ccccc2s1)NC(=O)[C@H](CCCCNC(C)=O)NC(C)=O)C(N)=O | 5.3 µM | solubility [2]: Insoluble
2 | CC(=O)NCCCC[C@H](NC(=O)[C@H](CCCCNC(=O)CSCc1ccccc1)NC(=O)[C@H](CCCCNC(C)=O)NC(C)=O)C(N)=O | 171 µM | 
3 | CC(=O)NCCCC[C@H](NC(=O)[C@H](CCCCNC(=O)CCCSc1nc2ccccc2s1)NC(=O)[C@H](CCCCNC(C)=O)NC(C)=O)C(N)=O | 27 µM | 
4 | CC(=O)NCCCC[C@H](NC(=O)[C@H](CCCCNC(=O)CCCCCCSc1nc2ccccc2s1)NC(=O)[C@H](CCCCNC(C)=O)NC(C)=O)C(N)=O | 30 µM | 
5 | CC(=O)NCCCC[C@H](NC(=O)[C@H](CCCCNC(=O)CSc1nnc(/C=C/c2ccccc2)[nH]1)NC(=O)[C@H](CCCCNC(C)=O)NC(C)=O)C(N)=O | 150 µM | 
6 | CC(=O)NCCCC[C@H](NC(=O)[C@H](CCCCNC(=O)CCCCCSc1nc2ccccc2s1)NC(=O)[C@H](CCCCNC(C)=O)NC(C)=O)C(N)=O | 12.4 µM | inhibition [3]: Active; inhibition [4]: Active; IC50 [5]: > 200 µM; IC50 [6]: > 1000 µM; Ratio IC50 (Homo sapiens [7]): > 16; Ratio IC50 (Homo sapiens [8]): > 81
7 | CC(=O)NCCCC[C@H](NC(=O)[C@H](CCCCNC(=O)CCCCCSc1ccc2ccccc2c1)NC(=O)[C@H](CCCCNC(C)=O)NC(C)=O)C(N)=O | 14.6 µM | 
8 | CC(=O)NCCCC[C@H](NC(=O)[C@H](CCCCNC(=O)CCCCCSc1cccc2ccccc12)NC(=O)[C@H](CCCCNC(C)=O)NC(C)=O)C(N)=O | 14.6 µM | 
9 | CC(=O)NCCCC[C@H](NC(=O)[C@H](CCCCNC(=O)CSc1ncc(-c2ccccc2)s1)NC(=O)[C@H](CCCCNC(C)=O)NC(C)=O)C(N)=O | 18 µM | 
10 | CC(=O)NCCCC[C@H](NC(=O)[C@H](CCCCNC(=O)CNC(=O)CI)NC(=O)[C@H](CCCCNC(C)=O)NC(C)=O)C(N)=O | > 200 µM | inhibition [9]: Active
11 | CC(=O)NCCCC[C@H](NC(=O)[C@H](CCCCNC(=O)CCCCCSc1nc2ccccc2[nH]1)NC(=O)[C@H](CCCCNC(C)=O)NC(C)=O)C(N)=O | 187 µM | 
12 | CC(=O)NCCCC[C@H](NC(=O)[C@H](CCCCNC(=O)CNC(=O)CNC(=O)CSc1nc2ccccc2s1)NC(=O)[C@H](CCCCNC(C)=O)NC(C)=O)C(N)=O | 116 µM | 
13 | CC(=O)NCCCC[C@H](NC(=O)[C@H](CCCCNC(=O)CSc1nc2ccccc2s1)NC(=O)[C@H](CCCCNC(C)=O)NC(C)=O)C(N)=O | 77.5 µM | 
14 | CC(=O)NCCCC[C@H](NC(=O)[C@H](CCCCNC(=O)CCCCCSCc1ccccc1)NC(=O)[C@H](CCCCNC(C)=O)NC(C)=O)C(N)=O | 57.7 µM | 
15 | CC(=O)NCCCC[C@H](NC(=O)[C@H](CCCCNC(=O)CCCCCCCSc1nc2c(N)ncnc2[nH]1)NC(=O)[C@H](CCCCNC(C)=O)NC(C)=O)C(N)=O | 45.8 µM | 
16 | CC(=O)NCCCC[C@H](NC(=O)[C@H](CCCCNC(=O)CCCCCSc1nc2ccccc2o1)NC(=O)[C@H](CCCCNC(C)=O)NC(C)=O)C(N)=O | 133 µM | 
17 | CC(=O)NCCCC[C@H](NC(=O)[C@H](CCCCNC(=O)CCCCCSc1nc2c(N)ncnc2[nH]1)NC(=O)[C@H](CCCCNC(C)=O)NC(C)=O)C(N)=O | > 900 µM | 
18 | CC(=O)NCCCC[C@H](NC(=O)[C@H](CCCCNC(=O)CCCCCSc1ncc(-c2ccccc2)s1)NC(=O)[C@H](CCCCNC(C)=O)NC(C)=O)C(N)=O | 15.4 µM | 
19 | CC(=O)NCCCC[C@H](NC(=O)[C@H](CCCCNC(=O)CI)NC(=O)[C@H](CCCCNC(C)=O)NC(C)=O)C(N)=O | 39.3 µM | inhibition [9]: Active; IC50 [5]: 22.2 µM
